Key:
α-glucosidase [1] = biological target: T1, α-glucosidase (Saccharomyces cerevisiae, UniProt P53341); test: α-Glucosidase inhibitory assay in vitro; type: biochemical; settings: for α-Glucosidase inhibitory activity (in words): up to the highest tested concentration
α-glucosidase [2] = biological target: T1, α-glucosidase; test: Steady-state kinetic analysis of α-glucosidase inhibition; type: biochemical
In short: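 Yeast α-glucosidase (final 0.025 U mL−1, in 75 mM phosphate buffer pH 7.4) premixed with test compound at several concentrations for 10 min at 37 °C. 4-NPGP (50–200 μM) added to start the reaction. 4-Nitrophenol followed at 405 nm every 30 s for 10 min, with initial velocity taken as ΔA per min. Analysed by Lineweaver–Burk plots. Ki came from secondary plots of slopes, and Ki′ from secondary plots of apparent 1/Vmax, against inhibitor concentration. Three independent experiments.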

T1 sequence (P53341 whole entry): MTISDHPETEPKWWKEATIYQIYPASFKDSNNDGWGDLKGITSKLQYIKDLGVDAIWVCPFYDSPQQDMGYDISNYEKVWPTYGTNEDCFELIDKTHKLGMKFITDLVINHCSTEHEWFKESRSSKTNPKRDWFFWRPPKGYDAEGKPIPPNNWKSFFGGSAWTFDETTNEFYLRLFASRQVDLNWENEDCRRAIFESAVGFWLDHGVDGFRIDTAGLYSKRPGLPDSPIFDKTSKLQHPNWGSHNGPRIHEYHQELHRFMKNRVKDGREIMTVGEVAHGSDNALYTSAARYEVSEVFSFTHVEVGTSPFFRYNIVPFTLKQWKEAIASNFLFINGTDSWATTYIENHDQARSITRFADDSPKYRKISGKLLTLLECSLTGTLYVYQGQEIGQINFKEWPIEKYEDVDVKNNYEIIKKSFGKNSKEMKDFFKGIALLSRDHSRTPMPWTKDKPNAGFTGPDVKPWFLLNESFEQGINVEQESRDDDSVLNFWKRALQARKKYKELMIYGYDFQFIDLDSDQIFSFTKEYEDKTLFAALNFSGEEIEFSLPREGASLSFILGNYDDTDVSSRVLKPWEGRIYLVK

Row | IC50 (α-glucosidase [1]) [µM] | α-Glucosidase inhibitory activity (in words) (α-glucosidase [1]) | Ki (α-glucosidase [2]) [µM] | Inhibition mode (α-glucosidase [2]; with respect to substrate 4-NPGP (50–200 μM)) | SMILES
1 | > 100 | – | – | – | O=C(O)/C=C/c1ccc(O)c(O)c1 [CA, caffeic acid]
2 | > 100 | – | – | – | C[C@H]1COC2=C1C(=O)C(=O)c1c2ccc2c1CCCC2(C)C [CTS, cryptotanshinone]
3 | > 100 | weak inhibitory effect | – | – | O=C(/C=C/c1ccc(O)c2c1[C@H](C(=O)O)[C@@H](c1ccc(O)c(O)c1)O2)O[C@H](Cc1ccc(O)c(O)c1)C(=O)O [LA, lithospermic acid]
4 | > 100 | – | – | – | CC(C)C1=Cc2ccc3c(c2C(=O)C1=O)CCCC3(C)C [MT, miltirone]
5 | > 200 | – | – | – | O=C(/C=C/c1ccc(O)c(O)c1)O[C@H](Cc1ccc(O)c(O)c1)C(=O)O [RA, rosmarinic acid]
6 | 19.3 ± 0.89 | – | 21.2 | competitive inhibition | O=C(/C=C/c1ccc(O)c(O)c1/C=C/c1ccc(O)c(O)c1)O[C@H](Cc1ccc(O)c(O)c1)C(=O)O [SAA, salvianolic acid A]
7 | > 100 | – | – | – | Cc1coc2c1C(=O)C(=O)c1c-2ccc2c1CCCC2(C)C [TS-IIA, tanshinone IIA]
8 | > 100 | weak inhibitory activity | – | – | Cc1coc2c1C(=O)C(=O)c1c-2ccc2c1CCCC2(C)CO (stereo not shown) [TS-IIB, tanshinone IIB]
9 | – | weak inhibitory activity | – | – | C[C@H]1[C@H](C)CC[C@]2(C(=O)O)CC[C@]3(C)C(=CC[C@@H]4[C@@]5(C)CC[C@H](O)C(C)(C)[C@@H]5CC[C@]43C)[C@H]12 [UA, ursolic acid]
